Converted amounts (≈) assume the structure as drawn. The source made the active and inactive calls. No cut-off for these calls is given here.
What was measured:
HeLa = experiment: Cytotoxicity against human HeLa cells after 72 hrs by acid phosphatase assay; assay type: functional, cell-based
Summary of the method: (§1)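 Cells grown in DMEM with 10% FCS, penicillin and streptomycin at 37 °C, 5% CO2. Seeded at 2000 cells/well in 96-well plates and exposed to compound or left untreated for 72 h.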

[1] = Antioxidant activity assessed as inhibition of peroxide formation using iron/ascorbate system; assay type: functional
Summary of the method: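 Linoleic acid (100 mg) emulsified with Tween 20 in 50 mM Tris pH 7.4. Emulsion mixed with iron/ascorbate (30 µM FeCl3, 200 µM ascorbic acid, made daily) and methanolic compound, giving ca. 0, 1, 4, 10 ppm final. Tubes held on ice, then 37 °C for 5 and 30 min. Conjugated diene hydroperoxide read at 234 nm after MeOH dilution. BHT 2000 ppm control. Triplicates.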

C6 = experiment: Cytotoxicity against rat C6 cells after 72 hrs by acid phosphatase assay; assay type: functional, cell-based; conditions: C6, 72 h; summary of the method: as §1
HCT-116 = experiment: Cytotoxicity against human HCT116 cells after 72 hrs by acid phosphatase assay; assay type: functional, cell-based; conditions: HCT-116, 72 h; summary of the method: as §1
Huh-7 = experiment: Cytotoxicity against human HuH7 cells after 72 hrs by acid phosphatase assay; assay type: functional, cell-based; conditions: Huh-7, 72 h; summary of the method: as §1
LoVo = experiment: Cytotoxicity against human LoVo cells after 72 hrs by acid phosphatase assay; assay type: functional, cell-based; summary of the method: as §1

SMILES | IC50 (HeLa) | Activity [1] | IC50 (C6) | IC50 (HCT-116) | IC50 (Huh-7) | IC50 (LoVo)
C/C=C/C=C/C/C=C\CCCCCCCCCc1cc(O)ccc1O | 2.8 µg/mL (≈ 8.17 µM) | Active | 0.9 µg/mL (≈ 2.63 µM) | 2 µg/mL (≈ 5.84 µM) | 3.9 µg/mL (≈ 11.4 µM) | 4.5 µg/mL (≈ 13.1 µM)
CCCCCC/C=C\CCCCCCCCCc1cc(O)ccc1O | 4.7 µg/mL (≈ 13.6 µM) | Active | 1.1 µg/mL (≈ 3.17 µM) | 3.4 µg/mL (≈ 9.81 µM) | 6.4 µg/mL (≈ 18.5 µM) | 2.9 µg/mL (≈ 8.37 µM)
CCC/C=C/C/C=C\CCCCCCCCCc1cc(O)ccc1O | 4.6 µg/mL (≈ 13.4 µM) | Active | 1 µg/mL (≈ 2.9 µM) | 3.5 µg/mL (≈ 10.2 µM) | 6 µg/mL (≈ 17.4 µM) | 5.6 µg/mL (≈ 16.3 µM)

— ChEMBL document CHEMBL1150145, “Antioxidative and cytotoxic compounds extracted from the sap of Rhus succedanea” (J Nat Prod, 2002)
